# Test results published in ChEMBL document CHEMBL3997791, “Nanomolar-Potency Aminophenyl-1,3,5-triazine Activators of the Cystic Fibrosis Transmembrane Conductance Regulator (CFTR) Chloride Channel for Prosecretory Therapy of Dry Eye Diseases” (J Med Chem, 2017).
# pEC50: −log10 of the molar value. Calls of active or inactive are those of the source. The rule behind the calls is not given here.
# Tested on: Mus musculus
# Assay: Induction of tear secretion in mouse at 250 pmol administered as single topical dose up to 8 hrs by phenol red thread test
# Format: functional
# Details: not given
# In short: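 Mice 8–12 weeks (25–35 g); single ocular dose of 250 pmol (100 μM) in 2.5 μL vehicle (0.3% CMC in Ringer's), both eyes treated identically, vehicle control. Tear volume by phenol red thread, 10 s in lateral canthus under isoflurane, before and at set times after dosing. 5 mice, 10 eyes per condition; two-way ANOVA with Dunnett test.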
row,Structure (SMILES),Activity
1,CCN(CC)c1nc(Nc2ccccc2)nc(OC(C(F)(F)F)C(F)(F)F)n1,Active

# Molecular target: T1, Cystic fibrosis transmembrane conductance regulator (Homo sapiens, UniProt P13569)
# Assay: Activation of human CFTR expressed in FRT cells co-expressing YFP assessed as increase in forskolin-stimulated iodide influx measured after 10 mins for 2 to 12 sec by fluorescence assay
# Format: cell-based
# Details: not given
# Target sequence in this assay (P13569 whole entry): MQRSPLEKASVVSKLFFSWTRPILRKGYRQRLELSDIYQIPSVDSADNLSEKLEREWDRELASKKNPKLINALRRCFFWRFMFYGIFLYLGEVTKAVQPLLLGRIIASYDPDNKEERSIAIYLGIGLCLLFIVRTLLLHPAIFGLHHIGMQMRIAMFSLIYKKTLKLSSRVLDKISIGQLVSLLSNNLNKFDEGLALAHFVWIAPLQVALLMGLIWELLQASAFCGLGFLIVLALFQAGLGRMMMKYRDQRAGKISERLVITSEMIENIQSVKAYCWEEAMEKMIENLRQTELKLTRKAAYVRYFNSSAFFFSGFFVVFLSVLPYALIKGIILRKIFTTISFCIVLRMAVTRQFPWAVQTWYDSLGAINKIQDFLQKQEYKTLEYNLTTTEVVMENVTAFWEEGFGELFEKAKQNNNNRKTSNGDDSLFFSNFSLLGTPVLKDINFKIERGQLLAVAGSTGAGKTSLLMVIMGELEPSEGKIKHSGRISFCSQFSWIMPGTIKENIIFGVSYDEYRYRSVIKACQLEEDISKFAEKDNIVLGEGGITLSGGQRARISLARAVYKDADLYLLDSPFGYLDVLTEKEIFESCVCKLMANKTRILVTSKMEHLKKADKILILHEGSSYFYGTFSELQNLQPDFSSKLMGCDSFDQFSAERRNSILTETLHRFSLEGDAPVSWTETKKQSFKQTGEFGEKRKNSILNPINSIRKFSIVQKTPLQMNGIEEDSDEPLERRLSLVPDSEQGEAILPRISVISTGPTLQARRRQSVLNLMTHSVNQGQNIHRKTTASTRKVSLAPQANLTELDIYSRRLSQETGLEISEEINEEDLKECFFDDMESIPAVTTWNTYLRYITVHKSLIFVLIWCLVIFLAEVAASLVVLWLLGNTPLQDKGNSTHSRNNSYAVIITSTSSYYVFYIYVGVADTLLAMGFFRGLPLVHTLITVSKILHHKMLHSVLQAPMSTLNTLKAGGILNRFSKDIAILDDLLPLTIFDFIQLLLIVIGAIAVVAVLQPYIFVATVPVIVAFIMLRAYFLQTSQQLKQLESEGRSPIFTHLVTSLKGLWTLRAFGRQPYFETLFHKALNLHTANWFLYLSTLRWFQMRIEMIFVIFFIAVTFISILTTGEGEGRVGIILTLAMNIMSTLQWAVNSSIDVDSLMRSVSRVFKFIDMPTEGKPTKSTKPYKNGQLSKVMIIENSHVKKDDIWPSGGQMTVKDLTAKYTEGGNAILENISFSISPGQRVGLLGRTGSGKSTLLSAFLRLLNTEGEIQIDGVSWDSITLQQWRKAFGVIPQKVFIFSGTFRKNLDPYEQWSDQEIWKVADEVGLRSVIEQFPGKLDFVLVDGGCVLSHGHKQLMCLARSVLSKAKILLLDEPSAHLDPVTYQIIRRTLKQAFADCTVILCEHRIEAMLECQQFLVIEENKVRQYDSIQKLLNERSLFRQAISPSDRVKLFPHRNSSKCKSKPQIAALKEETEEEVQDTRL
row,pEC50,Structure (SMILES)
1,4.74,CCN(CC)c1nc(Nc2ccc([N+](=O)[O-])cc2)nc(OC(C(F)(F)F)C(F)(F)F)n1
2,5.55,CCN(CC)c1nc(Nc2ccc3[nH]ncc3c2)nc(OC(C(F)(F)F)C(F)(F)F)n1
3,5.60,CCN(CC)c1nc(Nc2ccc(C(=O)O)cc2)nc(OCC(F)(F)C(F)F)n1

row,Structure (SMILES),pEC50
1,CCN(CC)c1nc(Nc2cccc([N+](=O)[O-])c2)nc(OC(C(F)(F)F)C(F)(F)F)n1,6.70
2,CCN(CC)c1nc(Nc2cccc(Cl)c2)nc(OC(C(F)(F)F)C(F)(F)F)n1,5.55

# Tested on: not listed separately
# Assay: Metabolic stability in rat hepatic microsomes assessed as parent compound remaining at 5 uM after 60 mins in presence of NADPH by LC-MS analysis
# Format: ADME, Microsome
# Details: liver microsomes, read-out: Stability
# In short: (§1)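 Compound at 5 μM incubated at 37 °C with rat liver microsomes (1 mg/mL) in potassium phosphate buffer with 1 mM NADPH; quenched with ice-cold EtOAc, centrifuged, supernatant analysed by LC/MS (C18, water/acetonitrile with 0.1% formic acid gradient, UV 254 nm) for parent remaining; mean ± SEM, n = 3.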
row,Structure (SMILES),"remaining at 1 h, 5 µM [%]"
1,CCN(CC)c1nc(Nc2ccc3ncoc3c2)nc(OC(C(F)(F)F)C(F)(F)F)n1,60

# Tested on: not listed separately
# Assay: Metabolic stability in rat hepatic microsomes assessed as parent compound remaining at 5 uM after 15 mins in presence of NADPH by LC-MS analysis
# Format: ADME, Microsome
# Details: liver microsomes, read-out: Stability
# In short: as §1
row,Structure (SMILES),"remaining at […], 5 µM [%]"
1,CCN(CC)c1nc(Nc2ccccc2)nc(OC(C(F)(F)F)C(F)(F)F)n1,< 40

# Molecular target: T1, Cystic fibrosis transmembrane conductance regulator
# Assay: Activation of human CFTR expressed in FRT cells co-expressing YFP assessed as increase in forskolin-stimulated iodide influx at 10 uM measured after 10 mins for 2 to 12 sec by fluorescence assay
# Format: cell-based
# Details: not given
# In short: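 FRT cells stably coexpressing human wild-type CFTR and YFP-H148Q halide sensor; PBS wash, then 10 min with compound in PBS containing 125 nM forskolin. Plate reader: 2 s baseline, then 12 s after rapid iodide-containing solution addition; initial iodide influx rate taken as linear measure of channel function.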
# Target sequence in this assay (P13569 whole entry, looked up): as the sequence (P13569 whole entry) above
row,Activity,Structure (SMILES)
1,inactive,CCC(C)Nc1nc(Nc2ccc([N+](=O)[O-])cc2)nc(OC(C(F)(F)F)C(F)(F)F)n1 (configuration not stated)
2,inactive,COc1nc(Nc2ccc(OC)c(Cl)c2)nc(OC)n1
3,inactive,Fc1ccc(Nc2nc(OC(C(F)(F)F)C(F)(F)F)nc(N3CCCCC3)n2)cc1
4,inactive,CNc1nc(Nc2ccc(OC(F)(F)Cl)cc2)nc(OCC(F)(F)F)n1
5,inactive,FC(F)(F)COc1nc(Nc2ccc(OC(F)(F)F)cc2)nc(NC2CC2)n1
6,inactive,Cc1ccc(Nc2nc(OC(C(F)(F)F)C(F)(F)F)nc(N3CCCCC3)n2)cc1
7,inactive,O=[N+]([O-])c1ccc(Nc2nc(OC(C(F)(F)F)C(F)(F)F)nc(OC(C(F)(F)F)C(F)(F)F)n2)cc1
8,Active,CNc1nc(Nc2ccc([N+](=O)[O-])cc2)nc(OCC(F)(F)C(F)F)n1
9,inactive,CC(=O)c1ccc(Nc2nc(OC(C(F)(F)F)C(F)(F)F)nc(OC(C(F)(F)F)C(F)(F)F)n2)cc1
10,inactive,FC(F)(F)COc1nc(Nc2ccccc2)nc(OCC(F)(F)F)n1
11,inactive,CC(C)Nc1nc(Nc2ccc([N+](=O)[O-])cc2)nc(OC(C(F)(F)F)C(F)(F)F)n1
12,inactive,FC(F)(F)COc1nc(Nc2ccc(OC(F)(F)Cl)cc2)nc(OCC(F)(F)F)n1
13,inactive,Cc1ccc(Nc2nc(OC(C(F)(F)F)C(F)(F)F)nc(OC(C(F)(F)F)C(F)(F)F)n2)cc1
14,inactive,FC(F)(F)C(Oc1nc(N2CCCCCC2)nc(N(c2ccccc2)c2ccccc2)n1)C(F)(F)F
15,inactive,O=[N+]([O-])c1cccc(Nc2nc(OC(C(F)(F)F)C(F)(F)F)nc(OC(C(F)(F)F)C(F)(F)F)n2)c1
16,inactive,CC(=O)N1CCN(c2nc(Nc3ccccc3C(=O)c3ccccc3)nc(OC(C(F)(F)F)C(F)(F)F)n2)CC1
17,inactive,CN(C)c1nc(Nc2ccc(OC(F)(F)F)cc2)nc(OCC(F)(F)F)n1
18,inactive,CNc1nc(Nc2ccccc2C(F)(F)F)nc(OC(C(F)(F)F)C(F)(F)F)n1
19,inactive,FC(F)(F)C(Oc1nc(Nc2cccnc2)nc(OC(C(F)(F)F)C(F)(F)F)n1)C(F)(F)F
20,inactive,Cc1ccccc1Nc1nc(OC(C(F)(F)F)C(F)(F)F)nc(OC(C(F)(F)F)C(F)(F)F)n1
21,inactive,CNc1nc(Nc2ccc(C(C)=O)cc2)nc(OC(C(F)(F)F)C(F)(F)F)n1
22,inactive,COc1nc(Nc2ccc([N+](=O)[O-])cc2)nc(OC)n1
23,Active,C=CCNc1nc(Nc2cccc([N+](=O)[O-])c2)nc(OC(C(F)(F)F)C(F)(F)F)n1
24,inactive,COc1ccc(Nc2nc(NC3CCCCC3)nc(OC(C(F)(F)F)C(F)(F)F)n2)cc1
25,inactive,FC(F)(F)C(Oc1nc(Nc2ccc(Cl)cc2)nc(N2CCOCC2)n1)C(F)(F)F
26,inactive,O=[N+]([O-])c1ccccc1Nc1nc(OC(C(F)(F)F)C(F)(F)F)nc(OC(C(F)(F)F)C(F)(F)F)n1
27,inactive,CC(C)(C)Nc1nc(Nc2ccc(OC(F)(F)Cl)cc2)nc(OCC(F)(F)F)n1
28,inactive,FC(F)(F)C(Oc1nc(Nc2ccccc2)nc(OC(C(F)(F)F)C(F)(F)F)n1)C(F)(F)F

row,Structure (SMILES),Activity
1,CCN(CC)c1nc(Nc2ccccc2)nc(OC(C(F)(F)F)C(F)(F)F)n1,Active
